pIC50: −log10 of the molar value. Values after ≈ are worked out from the molar mass of the structure shown.
Tests used:
[1] = Cmax in Sprague-Dawley rat at 2 mg/kg, po; type: ADME, organism-based; set-up: route oral, dose 2 mg/kg; conditions: in vivo
Summary of the method: (§1)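 Multi-species PK study in male animals, n = 3 per group (dog IV arm n = 2). Iv and oral dosing with plasma concentration–time profiles yielding Cmax, tmax, AUC0–t, CL, Vss, t1/2 and F.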

[2] = Plasma protein binding in rat plasma assessed as unbound concentration at 5 uM incubated for 6 hrs by HPLC analysis; type: ADME, cell-free
[3] = Plasma protein binding in rat assessed as unbound fraction; type: ADME, cell-free
[4] = Plasma protein binding in human assessed as unbound fraction; type: ADME, cell-free
[5] = Solubility of the compound at pH 6.8 by shake flask method; type: physicochemical; conditions: buffer
Summary of the method: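 Shake-flask solubility at pH 6.8; solid form not characterized.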

[6] = Half life in Sprague-Dawley rat at 1 mg/kg; type: ADME, organism-based; conditions: in vivo
Summary of the method: (§2)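 Rat PK with iv and po administration at 1 mg/kg. Clearance and half-life came from the iv arm, and bioavailability from the iv/po comparison.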

[7] = Bioavailability in Sprague-Dawley rat at 1 mg/kg, po or 1 mg/kg, iv; type: ADME, organism-based; conditions: in vivo; summary of the method: as §2
[8] = Clearance in mouse at 0.5 mg/kg, iv; type: ADME, organism-based; conditions: in vivo; summary of the method: as §1
[9] = Half life in mouse at 1 mg/kg, po; type: ADME, organism-based; conditions: in vivo; summary of the method: as §1
[10] = Volume of distribution at steady state in Sprague-Dawley rat at 1 mg/kg, iv; type: ADME, organism-based; conditions: in vivo, read-out: Vdss
Summary of the method: (§3)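 Single iv or oral doses in male animals, 3 per group except dog iv (2 animals). Plasma concentration–time profiles gave Cmax, tmax, AUC0–t, clearance, steady-state volume of distribution, half-life and bioavailability.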

[11] = Half life in Sprague-Dawley rat at 1 mg/kg, iv; type: ADME, organism-based; conditions: in vivo; summary of the method: as §2
[12] = AUC (0 to t) in Sprague-Dawley rat at 2 mg/kg, po; type: ADME, organism-based; set-up: dose 2 mg/kg; conditions: in vivo; summary of the method: as §1
[13] = Tmax in Sprague-Dawley rat at 3 mg/kg, po; type: ADME, organism-based; conditions: in vivo; summary of the method: as §3
[14] = Half life in Sprague-Dawley rat at 3 mg/kg, po; type: ADME, organism-based; conditions: in vivo
[15] = Oral bioavailability in Sprague-Dawley rat at 3 mg/kg; type: ADME, organism-based; conditions: in vivo; summary of the method: as §3
[16] = Cmax in Sprague-Dawley rat at 8 mg/kg, po; type: ADME, organism-based; set-up: route oral, dose 8 mg/kg; conditions: in vivo; summary of the method: as §1
[17] = Tmax in Sprague-Dawley rat at 8 mg/kg, po; type: ADME, organism-based; conditions: in vivo; summary of the method: as §3
[18] = Oral bioavailability in Sprague-Dawley rat at 8 mg/kg; type: ADME, organism-based; conditions: in vivo; summary of the method: as §3
[19] = Clearance in Beagle dog at 1 mg/kg, iv; type: ADME, organism-based, Canis lupus familiaris; conditions: in vivo; summary of the method: as §1
[20] = Volume of distribution at steady state in Beagle dog at 1 mg/kg, iv; type: ADME, organism-based, Canis lupus familiaris; conditions: in vivo; summary of the method: as §3
[21] = Oral bioavailability in Beagle dog at 1 mg/kg; type: ADME, organism-based, Canis lupus familiaris; conditions: in vivo; summary of the method: as §1
[22] = Clearance in cynomolgus monkey at 1 mg/kg, iv; type: ADME, organism-based, Macaca fascicularis; conditions: in vivo; summary of the method: as §1
[23] = Half life in cynomolgus monkey at 1 mg/kg, po; type: ADME, organism-based, Macaca fascicularis; conditions: in vivo; summary of the method: as §1
[24] = system: Rattus norvegicus; assay: Anti-hypertrophic cardiomyopathy in Sprague-Dawley rat assessed as reduction in fractional shortening at 4 mg/kg, po measured upto 24 hrs by echocardiography relative to control; type: functional; set-up: scale not given: the % may be the effect or the level left; conditions: time hrs <=24
Summary of the method: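 Normal Sprague–Dawley rats were given single oral doses of 0.5–4 mg/kg. Left ventricular dimensions and fractional shortening were measured by echocardiography at selected time points over 24 h, relative to vehicle treatment.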

[25] = Plasma protein binding in Sprague-Dawley rat assessed as unbound fraction; type: ADME
[26] = target: T1, Cytochrome P450 2B6 (Homo sapiens, UniProt P20813); assay: Inhibition of CYP2B6 in human liver microsomes assessed as bupropion hydroxylation reaction incubated for 30 mins in presence of NADP by LC-MS/MS analysis; type: ADME
T1 sequence (P20813 whole entry): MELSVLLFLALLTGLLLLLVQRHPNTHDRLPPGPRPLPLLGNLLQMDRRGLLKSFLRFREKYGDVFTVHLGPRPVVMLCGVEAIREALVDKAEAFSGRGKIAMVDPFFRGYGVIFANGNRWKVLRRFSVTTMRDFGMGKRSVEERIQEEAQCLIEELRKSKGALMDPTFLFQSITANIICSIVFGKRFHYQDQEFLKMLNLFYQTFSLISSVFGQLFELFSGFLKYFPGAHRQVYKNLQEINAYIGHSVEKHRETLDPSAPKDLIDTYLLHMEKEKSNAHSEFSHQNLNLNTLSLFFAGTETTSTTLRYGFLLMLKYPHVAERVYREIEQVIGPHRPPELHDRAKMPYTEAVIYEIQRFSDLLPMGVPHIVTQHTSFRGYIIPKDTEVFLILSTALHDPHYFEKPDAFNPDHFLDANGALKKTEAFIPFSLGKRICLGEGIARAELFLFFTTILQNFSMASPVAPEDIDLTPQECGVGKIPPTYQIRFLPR

[27] = target: T2, Cytochrome P450 2C8 (Homo sapiens, UniProt P10632); assay: Inhibition of CYP2C8 in human liver microsomes assessed as paclitaxel 6a-hydroxylation reaction incubated for 30 mins in presence of NADP by LC-MS/MS analysis; type: ADME
T2 sequence (P10632 whole entry): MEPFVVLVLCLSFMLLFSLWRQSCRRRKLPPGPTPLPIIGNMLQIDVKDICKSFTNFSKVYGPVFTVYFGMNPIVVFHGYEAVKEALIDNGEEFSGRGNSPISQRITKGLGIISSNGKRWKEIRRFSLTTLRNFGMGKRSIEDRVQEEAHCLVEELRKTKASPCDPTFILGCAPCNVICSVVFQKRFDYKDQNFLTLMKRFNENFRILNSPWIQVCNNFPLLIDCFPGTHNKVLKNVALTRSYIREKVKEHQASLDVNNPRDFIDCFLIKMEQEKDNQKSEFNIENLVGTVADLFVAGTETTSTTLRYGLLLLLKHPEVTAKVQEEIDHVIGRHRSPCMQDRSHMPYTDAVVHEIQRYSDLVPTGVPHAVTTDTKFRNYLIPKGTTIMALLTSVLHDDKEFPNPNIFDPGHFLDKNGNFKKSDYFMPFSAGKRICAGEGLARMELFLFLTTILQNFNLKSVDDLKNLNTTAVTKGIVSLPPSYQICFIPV

[28] = target: Cytochrome P450 2C9 (Homo sapiens, UniProt P11712); assay: Inhibition of CYP2C9 in human liver microsomes assessed as diclofenac 4'-hydroxylation reaction incubated for 30 mins in presence of NADP by LC-MS/MS analysis; type: ADME
Sequence of Cytochrome P450 2C9 (P11712 whole entry): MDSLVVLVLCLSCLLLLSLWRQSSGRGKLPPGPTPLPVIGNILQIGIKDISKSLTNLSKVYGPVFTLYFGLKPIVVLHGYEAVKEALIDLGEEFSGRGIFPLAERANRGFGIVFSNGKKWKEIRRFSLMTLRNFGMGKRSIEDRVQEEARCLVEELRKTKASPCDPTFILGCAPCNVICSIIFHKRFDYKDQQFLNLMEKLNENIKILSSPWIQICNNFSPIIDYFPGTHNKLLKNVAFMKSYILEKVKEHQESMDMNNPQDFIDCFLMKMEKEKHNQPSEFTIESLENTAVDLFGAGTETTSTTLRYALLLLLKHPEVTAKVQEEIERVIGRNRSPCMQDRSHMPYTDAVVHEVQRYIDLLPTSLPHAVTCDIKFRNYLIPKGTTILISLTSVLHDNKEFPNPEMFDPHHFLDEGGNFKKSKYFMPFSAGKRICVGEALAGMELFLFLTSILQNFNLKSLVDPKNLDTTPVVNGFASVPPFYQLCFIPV

[29] = target: Cytochrome P450 2C19 (Homo sapiens, UniProt P33261); assay: Inhibition of CYP2C19 in human liver microsomes assessed as mephenytoin 4-hydroxylation reaction incubated for 30 mins in presence of NADP by LC-MS/MS analysis; type: ADME
Sequence of Cytochrome P450 2C19 (P33261 whole entry): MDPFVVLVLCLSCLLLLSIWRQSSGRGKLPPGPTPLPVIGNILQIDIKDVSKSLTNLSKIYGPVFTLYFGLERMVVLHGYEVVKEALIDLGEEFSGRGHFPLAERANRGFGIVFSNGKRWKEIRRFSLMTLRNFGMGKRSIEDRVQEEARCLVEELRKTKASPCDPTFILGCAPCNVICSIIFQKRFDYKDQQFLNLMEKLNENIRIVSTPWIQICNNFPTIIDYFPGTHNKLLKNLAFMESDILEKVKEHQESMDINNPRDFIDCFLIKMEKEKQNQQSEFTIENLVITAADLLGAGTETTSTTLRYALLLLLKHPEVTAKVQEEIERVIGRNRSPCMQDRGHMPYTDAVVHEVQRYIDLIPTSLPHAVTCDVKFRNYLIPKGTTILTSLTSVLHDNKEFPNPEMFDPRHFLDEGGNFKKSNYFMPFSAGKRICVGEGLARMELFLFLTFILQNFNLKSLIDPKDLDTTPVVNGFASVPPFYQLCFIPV

[30] = target: Cytochrome P450 2D6 (Homo sapiens, UniProt P10635); assay: Inhibition of CYP2D6 in human liver microsomes assessed as bufuralol 1'-hydroxylation reaction incubated for 30 mins in presence of NADP by LC-MS/MS analysis; type: ADME
Sequence of Cytochrome P450 2D6 (P10635 whole entry): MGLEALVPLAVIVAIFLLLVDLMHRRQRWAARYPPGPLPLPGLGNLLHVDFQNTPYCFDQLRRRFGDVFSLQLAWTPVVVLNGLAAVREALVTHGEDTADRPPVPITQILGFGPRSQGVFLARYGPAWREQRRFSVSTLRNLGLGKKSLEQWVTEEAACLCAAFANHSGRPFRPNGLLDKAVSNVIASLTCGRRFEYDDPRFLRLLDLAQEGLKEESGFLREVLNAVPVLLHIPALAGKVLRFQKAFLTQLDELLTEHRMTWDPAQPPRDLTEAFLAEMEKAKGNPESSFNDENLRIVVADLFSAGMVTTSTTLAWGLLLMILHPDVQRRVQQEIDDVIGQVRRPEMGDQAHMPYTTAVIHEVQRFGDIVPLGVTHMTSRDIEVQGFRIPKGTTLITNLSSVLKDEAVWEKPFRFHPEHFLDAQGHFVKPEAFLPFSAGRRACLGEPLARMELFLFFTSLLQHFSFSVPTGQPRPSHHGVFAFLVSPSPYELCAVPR

[31] = target: T3, Cytochrome P450 3A4 (Homo sapiens, UniProt P08684); assay: Inhibition of CYP3A4 in human liver microsomes assessed as midazolam 1'-hyrozylation reaction incubated for 30 mins in presence of NADP by LC-MS/MS analysis; type: ADME
T3 sequence (P08684 whole entry): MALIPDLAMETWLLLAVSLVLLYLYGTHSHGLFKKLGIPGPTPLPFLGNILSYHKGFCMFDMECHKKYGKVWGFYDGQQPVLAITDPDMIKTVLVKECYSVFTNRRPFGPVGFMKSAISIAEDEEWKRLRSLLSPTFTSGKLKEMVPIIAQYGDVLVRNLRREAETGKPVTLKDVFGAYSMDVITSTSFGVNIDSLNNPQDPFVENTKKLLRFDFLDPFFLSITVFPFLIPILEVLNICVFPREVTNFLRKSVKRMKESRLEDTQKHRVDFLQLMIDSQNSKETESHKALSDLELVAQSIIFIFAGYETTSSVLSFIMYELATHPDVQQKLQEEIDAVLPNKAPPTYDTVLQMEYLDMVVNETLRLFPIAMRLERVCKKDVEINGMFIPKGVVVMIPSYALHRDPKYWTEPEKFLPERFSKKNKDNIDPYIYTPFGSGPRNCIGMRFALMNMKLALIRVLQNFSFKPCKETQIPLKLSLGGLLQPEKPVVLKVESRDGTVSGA

[32] = target: T3, Cytochrome P450 3A4; assay: Inhibition of CYP3A4 in human liver microsomes assessed as testosterone 6-beta-hydroxylation reaction incubated for 30 mins in presence of NADP by LC-MS/MS analysis; type: ADME
[33] = Half life in human; type: ADME

**Q.** Which results are given for `CCc1nc(-c2ccc3c(c2)CC[C@H]3NC(=O)c2cnn(C)c2)no1` [AFICAMTEN]?
**A.** Cmax [1]: 1650 ng/mL; fraction unbound at 6 h, 5 µM [2]: 0.018; fraction unbound [3]: 0.018; fraction unbound [4]: 0.095; solubility thermodynamic [5]: 97 µM (≈ 32.7 µg/mL); half-life [6]: 180 min; bioavailability [7]: 55%; clearance [8]: 8.8 mL/min/kg; half-life [9]: 204 min; Vd [10]: 0.53 L/kg; half-life [11]: 180 min; AUC(0-t) [12]: 9450 ng·h/mL; Tmax [13]: 25.2 min; half-life [14]: 210 min; bioavailability [15]: 58%; Cmax [16]: 8440 ng/mL; Tmax [17]: 34.8 min; bioavailability [18]: 79%; clearance [19]: 3.3 mL/min/kg; Vd [20]: 10.5 L/kg; bioavailability [21]: 45%; clearance [22]: 11.2 mL/min/kg; half-life [23]: 726 min; Activity [24]: 70%; fraction unbound [25]: 0.018; pIC50 [26]: < 4.00; pIC50 [27]: < 4.00; pIC50 [28]: < 4.00; pIC50 [29]: < 4.00; pIC50 [30]: < 4.00; pIC50 [31]: < 4.00; pIC50 [32]: < 4.00; half-life [33]: 2.8 days

From ChEMBL document CHEMBL4831540, “Discovery of Aficamten (CK-274), a Next-Generation Cardiac Myosin Inhibitor for the Treatment of Hypertrophic Cardiomyopathy” (J Med Chem, 2021)
